# Source: ChEMBL document CHEMBL1125931, “Fluorescent markers for hypoxic cells: a study of nitroaromatic compounds, with fluorescent heterocyclic side chains, that undergo bioreductive binding” (J Med Chem, 1991)
# Tests used:
# [1] = Binding of fluorescence moiety to oxic cells measured in flow cytometry assay at conc of 10e-4 M.; assay type: functional, Cricetulus griseus
# Summary of the method: (§1)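 V79 379A Chinese hamster cells (suspension culture, MEM with 7.5% fetal calf serum) incubated at 37 °C with 10^-4 M drug under aerobic or hypoxic gassing (air or N2, each + 5% CO2); DMSO final ≤1%. Flow cytometry after 6 h: excitation 365 nm, emission >390 or 410 nm; naphthalimides excited 458 nm, emission 510–560 nm. Mean fluorescence, arbitrary units, normalized for PMT gain and laser power.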
# [2] = Binding of fluorescence moiety to hypoxic cells measured in flow cytometry assay at conc of 10e-4 M.; assay type: functional, Cricetulus griseus; summary of the method: as §1
# [3] = Cellular content after 4 hr incubation with compound under aerobic condition at 37 C.; assay type: functional; settings: Cricetulus griseus
# Summary of the method: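 Aerobic V79 Chinese hamster cells exposed to 10^-4 M extracellular drug for 4 h at 37 °C, then washed with PBS. Cell content measured by HPLC with an acetonitrile gradient, 50–75% over 10 min with 390 nm detection or 30–50% with 340 nm detection depending on compound. Reported as fmol per cell; about 0.1 fmol/cell corresponds to equilibration with the extracellular space.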
SMILES,Fluorescence Intensity [1],Fluorescence Intensity [2],Uptake [3] [fmol/cell]
COc1cc2oc(=O)cc(Cn3ccnc3[N+](=O)[O-])c2cc1OC,64,1461,
COc1cc2nc(N3CCN(CC(O)Cn4ccnc4[N+](=O)[O-])CC3)nc(N)c2cc1OC (centres undefined),39,85,
COc1ccc2c(Cn3ccnc3[N+](=O)[O-])cc(=O)oc2c1,24,361,
Nc1ccc2c3c(cccc13)C(=O)N(CCCn1ccnc1[N+](=O)[O-])C2=O,17,335,98
COc1cc2cc(Cn3ccnc3[N+](=O)[O-])c(=O)oc2cc1OC,238,1149,
Br.COc1ccc2c(CSCCN)cc(=O)oc2c1,19,77,
Nc1ccc2c3c(cccc13)C(=O)N(CCCCCCCCCn1ccnc1[N+](=O)[O-])C2=O,78,263,105
COc1ccc2cc(Cn3ccnc3[N+](=O)[O-])c(=O)oc2c1,85,203,
CC(=O)Nc1ccc2c3c(cccc13)C(=O)N(CCCn1ccnc1[N+](=O)[O-])C2=O,12,37,0.04
COc1ccc2cc(C(=O)NCCN(CCO)CC(O)Cn3ccnc3[N+](=O)[O-])c(=O)oc2c1 (centres undefined),24,412,
Nc1ccc2c3c(cccc13)C(=O)N(CCCCCn1ccnc1[N+](=O)[O-])C2=O,42,235,93
O=C(CNCCCN(CCO)CCO)Nc1ccc2c3c(cccc13)C(=O)N(CCCn1ccnc1[N+](=O)[O-])C2=O,13,24,< 0.005
